Most compounds without a hit are left out; they make up all but 2.9% or so of the library.
A3A deaminase: blocks human APOBEC3A ssDNA deamination. P31941. recombinant A3A, FAM/TAMRA ssDNA deamination fluorescence. inhibition, % at 20 µM. 0.41% of 330,000 active. AID 493011;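 active = at least 40% inhibition at 20 µM here, with at most 30% in a related deaminase screen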;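 also: plate controls were A3A with DMSO for no effect and wells lacking A3A enzyme for full effect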
Target sequence (P31941 whole entry, looked up): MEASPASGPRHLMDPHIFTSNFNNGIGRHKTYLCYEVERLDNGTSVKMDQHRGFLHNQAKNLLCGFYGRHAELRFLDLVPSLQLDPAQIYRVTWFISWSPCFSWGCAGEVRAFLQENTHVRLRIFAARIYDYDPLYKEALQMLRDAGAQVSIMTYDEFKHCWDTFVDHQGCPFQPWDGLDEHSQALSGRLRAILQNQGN
HCV core dimer: blocks dimerization of HCV core protein. TR-FRET GST/Flag-core106 dimerization, 1536-well. inhibition, % at 5 µM. 0.33% of 300,000 active. AID 1899;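 active = inhibition above the mean of all tested compounds plus 3 SD, set per screening campaign, cut at about 45% in these data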
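Material: Tagged HCV core106 pair (GST and Flag) | Amount: GST-core106 13.5 nM, Flag-core106 17 nM | Medium: KF-containing HEPES buffer, pH 7.45, DTT, CHAPS, BSA | Reagent: Eu donor and XL665 acceptor anti-tag antibodies | Schedule: 4 h at 22.5 °C | Technique: Time-resolved FRET, ex 340 nm, em 617 and 671 nm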
A3G deaminase: inhibitors of human APOBEC3G DNA deaminase; 0.28% of 330,000 active; recombinant A3G, ssDNA deamination FAM/TAMRA fluorescence; inhibition, % at 20 µM;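 active = inhibition of at least 40% at 20 µM, with no more than 30% in the related APOBEC3A deaminase screen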;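 also: plate controls were DMSO wells with A3G for no effect and wells lacking A3G enzyme for full effect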
ABHD5-PLIN5 inh: ABHD5-PLIN5 protein interaction inhibition; Split G. princeps luciferase complementation, luminescence, 4 h; 0.78% of 360,000 active; Q00G26+Q8WTS1; inhibition, % at 4 µM; AID 602281;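 active = inhibition above the mean inhibition across every tested compound plus 3 SD, cut at about 22% in these data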;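 also: 0% = DMSO only wells and the 100% control is not disclosed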
PRMT1 inh: PRMT1 (human) inhibition, primary screen; Q99873; recombinant PRMT1, activity-based probe fluorescence polarization; AID 652257; 1.3% of 370,000 active; inhibition, % at 2.79 µM;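 active = inhibition above about 21% made by adding two undisclosed values, limit read from the data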
Target sequence (Q99873 whole entry, looked up): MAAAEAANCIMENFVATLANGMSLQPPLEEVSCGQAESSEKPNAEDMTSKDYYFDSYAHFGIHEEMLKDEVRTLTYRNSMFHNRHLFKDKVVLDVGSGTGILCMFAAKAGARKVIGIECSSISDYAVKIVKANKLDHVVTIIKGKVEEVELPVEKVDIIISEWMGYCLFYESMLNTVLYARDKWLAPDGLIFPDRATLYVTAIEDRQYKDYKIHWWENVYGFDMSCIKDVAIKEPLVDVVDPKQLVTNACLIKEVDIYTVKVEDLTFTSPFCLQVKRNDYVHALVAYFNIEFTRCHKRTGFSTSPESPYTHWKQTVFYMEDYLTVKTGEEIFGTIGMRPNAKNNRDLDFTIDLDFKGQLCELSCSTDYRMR
NS3 helicase inh: inhibitors of Hepatitis C virus NS3 helicase; AID 1800; NS3 helicase DNA unwinding, Cy5 molecular beacon fluorescence; inhibition, % at 10.9 µM; 0.56% of 290,000 active;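 active = inhibition above the mean of all tested compounds plus 3 SD, set per campaign, cut at about 35% in these data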;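 also: 0% = DMSO wells and 100% = thioflavine S control wells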
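Test system: hepatitis C virus NS3 helicase domain fragment enzyme. Also added: annealed dual-labelled DNA beacon duplex, ATP-started. Timing: 60 min unwinding reaction at 25 °C after ATP addition. Technique: Cy5 fluorescence. Measure: % inhibition of unwinding.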
PRMT1 inh conf: confirmation of human PRMT1 inhibitors; 42% of 3,300 active; recombinant His-PRMT1, activity-based probe fluorescence polarization; inhibition, % at 2.79 µM; shares compounds with PRMT1 inh;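 active = mean inhibition across replicates above the hit cutoff derived for the earlier primary screen, cut at about 22% in these data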
* hit, by the source's call; / = no result given.

SMILES	A3A deaminase	HCV core dimer	A3G deaminase	ABHD5-PLIN5 inh	PRMT1 inh	NS3 helicase inh	PRMT1 inh conf
CN1Cc2c(N)cccc2C(c2ccccc2)C1 (centres undefined)	5.1	12.4	-2.6	1.0	43.5*	-0.5	7.6
O=C1c2cccc3c(N4CCCCC4)ccc(c23)C(=O)N1CCO	-10.3	-8.5	-11.3	-0.1	40.3*	-1.9	12.6
Fc1ccc(N=c2ssnc2Cl)c(F)c1	-0.5	7.9	73.5*	-3.0	43.7*	5.0	40.5*
CCC(C)OC(=O)C[N+](C)(C)CCOC1CC2CCC1(C)C2(C)C (centres undefined)	0.9	-1.9	-3.2	6.1	5.9	-26.9	/
COc1ccc2cc(S(=O)(=O)NC3CC(C)(C)NC(C)(C)C3)ccc2c1	-3.9	-5.0	-7.6	4.8	1.4	-10.9	/
Cc1cccc(NC(=O)C2CC(=O)n3cnnc3S2)c1 (centres undefined)	20.8	6.7	24.8	9.4	84.0*	-9.3	60.4*
N=C1C(=O)NC(=O)C1c1ccccc1 (centres undefined)	/	/	/	-2.2	-2.6	/	/
COC(=O)[C@]12C[C@H](CC(=O)N3CCOCC3)C(=O)N(Cc3ccccc3)C1=C[C@H](C(C)(C)C)O[C@@H]2C	/	/	/	/	-4.7	/	/
C=CCN1C(=O)/C(=c2\sc3nc(=O)c(Cc4ccccc4Cl)nn3c2=O)c2ccccc21	2.1	-0.6	3.9	-13.4	26.9*	11.8	18.4
Cc1cc(S(=O)(=O)c2ccc([N+](=O)[O-])cn2)ccc1Br	-2.9	1.0	-5.1	16.2	11.3	/	/
CCC(=O)/C=C1/Sc2ccccc2N1CC	-7.4	-5.7	-10.7	-6.6	28.6*	-3.6	26.8*
O=C(CSc1nccn(-c2ccc(F)c(F)c2)c1=O)NC1CCCC1	1.0	/	1.7	-8.5	20.4	/	/
CC(=O)Nc1sc2c(c1-c1nc3ccccc3s1)CCN(C(C)C)CC2	/	/	/	/	36.9*	/	11.3
CCOC(=O)C1=C(COC(=O)/C=C/c2cc(OC)c(OC)c(OC)c2)NC(=O)NC1C (centres undefined)	-1.0	3.4	-0.3	0.9	2.9	-9.4	/
CCC(C)NC(=O)C1CCCN(S(=O)(=O)c2ccc3c(c2)CC(C)N3C(C)=O)C1 (centres undefined)	-3.0	1.0	-10.5	-3.8	26.4*	11.5	8.3
O=C(O)Cn1c2ccccc2c2n[nH]c(=S)nc21	0.2	2.4	31.9	-5.0	41.6*	18.0	84.7*
COc1ccc(NC(=O)C2C3C=CC(O3)C2C(=O)O)cc1 (centres undefined)	-3.4	11.3	-2.6	2.0	36.0*	3.4	8.5
COc1cc(NC(=O)c2cc3ccccc3cc2O)c(OC)cc1Cl	-2.8	-6.7	-6.1	-16.5	2.0	12.3	/
COC(=O)c1c(NC(=O)CN2C(=O)C(=O)N(CC(C)C)C2=O)sc2c1CCCCC2	19.1	-1.9	5.5	-8.1	57.8*	1.2	8.4
O=C(Nc1cccc(C(=O)O)c1)/C(=C\c1ccco1)NC(=O)c1ccc(Br)o1	9.2	1.5	1.3	11.6	33.7*	12.8	0.7
CCCS(=O)(=O)NC(=O)C1(C)CCCN(C(=O)c2ccccc2F)C1 (centres undefined)	/	/	/	0.0	4.0	/	/
Cc1ccc(N2C(=O)CS/C2=N\C(=S)Nc2ccccc2)cc1	-8.5	-5.9	-1.5	-46.2	28.2*	8.1	3.4
CCCCn1c(SCC(=O)Nc2ccc(NC(C)=O)cc2)nc2ccccc2c1=O	-5.7	-11.8	-8.4	-3.6	-3.1	-3.1	/
Clc1cccc(CN2CCN(c3ncccn3)CC2)c1Cl	-1.2	3.1	-6.1	-1.0	-1.6	-13.3	/
Cc1cc(C(=O)N/N=C/c2ccc(N(C)C)cc2)c2ccccc2n1	-4.9	-12.3	-7.2	-3.7	-2.6	0.1	/
SMILES	A3A deaminase	HCV core dimer	A3G deaminase	ABHD5-PLIN5 inh	PRMT1 inh	NS3 helicase inh	PRMT1 inh conf
O=C(Nc1ccc2ccccc2c1)C(c1ccc(C(F)(F)F)cc1)n1c(=O)c(-c2cc3ccccc3[nH]2)nc2ccccc21 (centres undefined)	/	/	/	-15.8	-2.8	/	/
Cc1ccc(C(=O)Nc2nnc(S(=O)(=O)N3CCC(C)CC3)s2)cc1	0.9	11.2	5.8	-1.2	1.2	4.0	/
N#CCc1c(C#N)c(N)nc(Nc2ccccc2)c1C#N	-3.7	3.0	-1.8	17.8	40.3*	-2.9	-0.8
COc1ccccc1CNC(=O)CCNC(=O)c1ccco1	0.8	/	-7.1	4.6	2.7	/	/
S=c1[nH]c(-c2ccccc2)cn1/N=C/c1cccs1	-2.5	-2.1	3.1	-6.7	45.3*	8.9	22.1*
COc1cccc(OCc2nc(-c3cccc([N+](=O)[O-])c3)no2)c1	-2.4	0.5	-11.3	0.1	4.1	-20.8	/
COc1cc2oc(=O)cc(CN(Cc3ccccc3)Cc3ccccc3)c2cc1Cl	/	/	/	-2.3	-3.0	/	/
COc1cc(/C=C/C(=O)O)cc(S(=O)(=O)Nc2ccc3nc(C)sc3c2)c1OC	2.2	0.6	-3.7	-3.8	25.3*	13.1	27.6*
CCCc1nc2c(sc3nc4c(cc32)COC(C)(C)C4)c(=O)n1Cc1ccco1	3.3	4.8	-5.7	16.7	30.5*	24.4	9.1
C[N+]1(CCCCSc2ccc(O)cc2)CCCCC1	30.6	-6.3	15.4	-0.5	3.8	5.9	/
O=C(Nc1ccccc1)Nc1c(F)cccc1F	-1.2	0.4	-6.4	0.5	2.5	2.1	/
COc1ccc(NC(=O)CCNS(=O)(=O)c2ccc(NC(C)=O)cc2)cc1Cl	0.5	6.3	-4.5	7.1	2.4	3.0	/
COc1ccc(N2C(=O)CC(NC3CCCCNC3=O)C2=O)cc1 (centres undefined)	-2.1	-2.7	-6.8	4.7	27.9*	-0.1	4.9
CC(CCc1ccco1)NC(=O)CCc1nnc2ccc(NCc3ccc(Cl)cc3)nn12 (centres undefined)	4.4	5.3	-0.8	17.9	0.6	-3.2	/
O=C1C=CC(=O)N1N(c1ccccc1)c1ccccc1	4.1	2.9	28.5	10.5	50.0*	2.5	96.2*
Cn1cc(C(=O)N/N=C/C2=C(N3CCOCC3)C(=C/c3ccc([N+](=O)[O-])cc3)/CC2)ccc1=O	2.4	16.0	-3.9	5.5	5.1	/	/
Cn1ncc2c1NC(c1ccc(F)cc1)SCC2=O (centres undefined)	/	/	/	-9.7	34.4*	/	55.4*
COCCN=c1scc(-c2cccs2)n1/N=C/c1ccc(O)c(O)c1O	2.2	8.8	-3.6	-6.7	54.0*	32.1	27.1*
O=C(c1ccccc1)c1ccc(O)cc1O	3.4	0.8	4.2	-1.4	72.6*	17.8	42.3*

Screening results as filed in PubChem BioAssay.
